Assay results from ChEMBL document CHEMBL1141391 (J Med Chem, 2007).

Columns and labels:
Tubulin (Homo sapiens) = Tubulin (Homo sapiens) (UniProt P68371+Q9H4B7+P0DPH7+P68366+Q13509+Q71U36+P04350+Q3ZCM7+P07437+P68363+Q9BQE3+Q6PEY2+Q13885+Q9BVA1+Q9BUF5); test: Induction of GTP-tubulin polymerization; type: protein-complex assay
Method in brief: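 ED50 for induction of tubulin assembly, read by light scattering at 350 nm or by fluorescence in a 96-well format. GTP-tubulin was used unless otherwise stated. Some samples were run with GDP-tubulin and normalized to the GTP-tubulin scale. Some values are single determinations.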

A2780 = test: Cytotoxicity against A2780 cell line; type: cell-based; settings: Homo sapiens
PC-3 = test: Cytotoxicity against PC3 cell line by MTT assay; type: cell-based; settings: Homo sapiens
[1] = Inhibition of growth in epothilone A resistant 1A9-A8 T-beta-274I mutant cell line after 72 hrs by SRB assay; type: functional, cell-based; settings: Homo sapiens, 1A9, 72 h
1A9 = test: Inhibition of growth in 1A9 cell line after 72 hrs; type: functional, cell-based; settings: Homo sapiens, 1A9, 72 h
1A9/ptx-10 = test: Inhibition of growth in paclitaxel resistant 1A9-PTX10 F-beta-270V mutant cell line after 72 hrs by SRB assay; type: functional, cell-based; settings: Homo sapiens, 1A9/ptx-10, 72 h

Compound	ED50 (Tubulin (Homo sapiens))	IC50 (A2780)	IC50 (PC-3)	IC50 [1]	IC50 (1A9)	IC50 (1A9/ptx-10)
CC(=O)O[C@H]1C(=O)[C@@]2(C)[C@@H]3[C@H](OC(=O)c4ccccc4)[C@]4(O)C[C@H](OC(=O)[C@H](O)[C@@H](NC(=O)c5ccccc5)c5cccc(c5)OC/C=C\C(=O)O[C@]35CO[C@@H]5C[C@@H]2O)C(C)=C1C4(C)C	4600 nM	6300 nM	580 nM	–	–	–
C=CC(=O)O[C@@]12CO[C@@H]1C[C@H](O)[C@@]1(C)C(=O)[C@H](OC(C)=O)C3=C(C)[C@@H](OC(=O)[C@H](O)[C@@H](NC(=O)c4ccccc4)c4cccc(C=C)c4)C[C@@](O)([C@@H](OC(=O)c4ccccc4)[C@H]21)C3(C)C	1000 nM	1700 nM	320 nM	–	–	–
COc1cccc(C(=O)O[C@H]2[C@@H]3[C@]45CO[C@@H]4C[C@H](O)[C@@]3(C)C(=O)[C@H](OC(C)=O)C3=C(C)[C@H](C[C@]2(O)C3(C)C)OC(=O)[C@H](O)[C@@H](NC(=O)c2ccccc2)c2ccccc2/C=C/CC(=O)O5)c1	570 nM	23.7 nM	6 nM	–	–	–
CC(=O)O[C@H]1C(=O)[C@@]2(C)[C@H]([C@H](OC(=O)c3ccccc3)[C@]3(O)C[C@H](OC(=O)[C@H](O)[C@@H](NC(=O)c4ccccc4)c4ccccc4)C(C)=C1C3(C)C)[C@]1(OC(C)=O)CO[C@@H]1C[C@@H]2O [PACLITAXEL]	500 nM	–	5 nM	21.5 nM	4.8 nM	157 nM
C=CCc1ccccc1[C@H](NC(=O)c1ccccc1)[C@@H](O)C(=O)O[C@H]1C[C@@]2(O)[C@@H](OC(=O)c3ccccc3)[C@@H]3[C@]4(OC(=O)C=C)CO[C@@H]4C[C@H](O)[C@@]3(C)C(=O)[C@H](OC(C)=O)C(=C1C)C2(C)C	1400 nM	1300 nM	550 nM	–	–	–
C=CC(=O)O[C@@]12CO[C@@H]1C[C@H](O)[C@@]1(C)C(=O)[C@H](OC(C)=O)C3=C(C)[C@@H](OC(=O)[C@H](O)[C@@H](NC(=O)c4ccccc4)c4ccccc4C=C)C[C@@](O)([C@@H](OC(=O)c4ccccc4)[C@H]21)C3(C)C	1400 nM	1600 nM	275 nM	–	–	–
CC(=O)O[C@H]1C(=O)[C@@]2(C)[C@@H]3[C@H](OC(=O)c4ccccc4)[C@]4(O)C[C@H](OC(=O)[C@H](O)[C@@H](NC(=O)c5ccccc5)c5ccccc5OCCCCCC(=O)O[C@]35CO[C@@H]5C[C@@H]2O)C(C)=C1C4(C)C	760 nM	980 nM	51 nM	–	–	–
CC(=O)O[C@H]1C(=O)[C@@]2(C)[C@@H]3[C@H](OC(=O)c4ccccc4)[C@]4(O)C[C@H](OC(=O)[C@H](O)[C@@H](NC(=O)c5ccccc5)c5ccccc5OCCCCCCC(=O)O[C@]35CO[C@@H]5C[C@@H]2O)C(C)=C1C4(C)C	850 nM	2000 nM	390 nM	–	–	–
CC(=O)O[C@H]1C(=O)[C@@]2(C)[C@@H]3[C@H](OC(=O)c4ccccc4)[C@]4(O)C[C@H](OC(=O)[C@H](O)[C@@H](NC(=O)c5ccccc5)c5cccc(c5)OCCCCCC(=O)O[C@]35CO[C@@H]5C[C@@H]2O)C(C)=C1C4(C)C	3400 nM	3600 nM	1000 nM	–	–	–
CC(=O)O[C@H]1C(=O)[C@@]2(C)[C@@H]3[C@H](OC(=O)c4ccccc4)[C@]4(O)C[C@H](OC(=O)[C@H](O)[C@@H](NC(=O)c5ccccc5)c5cccc(c5)CCCCC(=O)O[C@]35CO[C@@H]5C[C@@H]2O)C(C)=C1C4(C)C	1400 nM	8800 nM	570 nM	–	–	–
COc1cccc(C(=O)O[C@H]2[C@@H]3[C@]45CO[C@@H]4C[C@H](O)[C@@]3(C)C(=O)[C@H](OC(C)=O)C3=C(C)[C@H](C[C@]2(O)C3(C)C)OC(=O)[C@H](O)[C@@H](NC(=O)OC(C)(C)C)c2ccccc2CCCC(=O)O5)c1	220 nM	0.49 nM	1.3 nM	–	–	–
CC(=O)O[C@H]1C(=O)[C@@]2(C)[C@@H]3[C@H](OC(=O)c4ccccc4)[C@]4(O)C[C@H](OC(=O)[C@H](O)[C@@H](NC(=O)c5ccccc5)c5ccccc5OCCCCC(=O)O[C@]35CO[C@@H]5C[C@@H]2O)C(C)=C1C4(C)C	230 nM	28 nM	13 nM	–	–	–
CC(=O)O[C@H]1C(=O)[C@@]2(C)[C@@H]3[C@H](OC(=O)c4ccccc4)[C@]4(O)C[C@H](OC(=O)[C@H](O)[C@@H](NC(=O)OC(C)(C)C)c5ccccc5/C=C/CC(=O)O[C@]35CO[C@@H]5C[C@@H]2O)C(C)=C1C4(C)C	490 nM	1.4 nM	3.2 nM	–	–	–
COc1cccc(C(=O)O[C@H]2[C@@H]3[C@]45CO[C@@H]4C[C@H](O)[C@@]3(C)C(=O)[C@H](OC(C)=O)C3=C(C)[C@H](C[C@]2(O)C3(C)C)OC(=O)[C@H](O)[C@@H](NC(=O)c2ccccc2)c2ccccc2C/C=C/C(=O)O5)c1	220 nM	17.7 nM	8.2 nM	–	–	–
CC(=O)O[C@H]1C(=O)[C@@]2(C)[C@@H]3[C@H](OC(=O)c4ccccc4)[C@]4(O)C[C@H](OC(=O)[C@H](O)[C@@H](NC(=O)c5ccccc5)c5ccccc5OC/C=C/CCC(=O)O[C@]35CO[C@@H]5C[C@@H]2O)C(C)=C1C4(C)C	900 nM	830 nM	55 nM	–	–	–
CC(=O)O[C@H]1C(=O)[C@@]2(C)[C@@H]3[C@H](OC(=O)c4ccccc4)[C@]4(O)C[C@H](OC(=O)[C@H](O)[C@@H](NC(=O)c5ccccc5)c5ccccc5OC/C=C/CCCC(=O)O[C@]35CO[C@@H]5C[C@@H]2O)C(C)=C1C4(C)C	530 nM	440 nM	90 nM	–	–	–
C=CCCCC(=O)O[C@@]12CO[C@@H]1C[C@H](O)[C@@]1(C)C(=O)[C@H](OC(C)=O)C3=C(C)[C@@H](OC(=O)[C@H](O)[C@@H](NC(=O)c4ccccc4)c4cccc(OCC=C)c4)C[C@@](O)([C@@H](OC(=O)c4ccccc4)[C@H]21)C3(C)C	2200 nM	7400 nM	4600 nM	–	–	–
C=CCOc1ccccc1[C@H](NC(=O)c1ccccc1)[C@@H](O)C(=O)O[C@H]1C[C@@]2(O)[C@@H](OC(=O)c3ccccc3)[C@@H]3[C@]4(OC(=O)C=C)CO[C@@H]4C[C@H](O)[C@@]3(C)C(=O)[C@H](OC(C)=O)C(=C1C)C2(C)C	1200 nM	17800 nM	2800 nM	–	–	–
CC(=O)O[C@H]1C(=O)[C@@]2(C)[C@@H]3[C@H](OC(=O)c4ccccc4)[C@]4(O)C[C@H](OC(=O)[C@H](O)[C@@H](NC(=O)c5ccccc5)c5ccccc5OC/C=C/CCCCC(=O)O[C@]35CO[C@@H]5C[C@@H]2O)C(C)=C1C4(C)C	930 nM	1840 nM	500 nM	–	–	–
C=CCCOc1ccccc1[C@H](NC(=O)c1ccccc1)[C@@H](O)C(=O)O[C@H]1C[C@@]2(O)[C@@H](OC(=O)c3ccccc3)[C@@H]3[C@]4(OC(=O)C=C)CO[C@@H]4C[C@H](O)[C@@]3(C)C(=O)[C@H](OC(C)=O)C(=C1C)C2(C)C	2700 nM	19800 nM	> 13200 nM	–	–	–
CC(=O)O[C@H]1C(=O)[C@@]2(C)[C@@H]3[C@H](OC(=O)c4ccccc4)[C@]4(O)C[C@H](OC(=O)[C@H](O)[C@@H](NC(=O)OC(C)(C)C)c5ccccc5CCCC(=O)O[C@]35CO[C@@H]5C[C@@H]2O)C(C)=C1C4(C)C	180 nM	0.65 nM	1.5 nM	–	–	–
COc1cccc(C(=O)O[C@H]2[C@@H]3[C@]45CO[C@@H]4C[C@H](O)[C@@]3(C)C(=O)[C@H](OC(C)=O)C3=C(C)[C@H](C[C@]2(O)C3(C)C)OC(=O)[C@H](O)[C@@H](NC(=O)c2ccccc2)c2ccccc2CCCC(=O)O5)c1	–	23.1 nM	–	–	–	–
COc1cccc(C(=O)O[C@H]2[C@@H]3[C@]45CO[C@@H]4C[C@H](O)[C@@]3(C)C(=O)[C@H](OC(C)=O)C3=C(C)[C@H](C[C@]2(O)C3(C)C)OC(=O)[C@H](O)[C@@H](NC(=O)OC(C)(C)C)c2ccccc2/C=C/CC(=O)O5)c1	350 nM	> 6 nM	11 nM	–	–	–
CC(=O)O[C@H]1C(=O)[C@@]2(C)[C@@H]3[C@H](OC(=O)c4ccccc4)[C@]4(O)C[C@H](OC(=O)[C@H](O)[C@@H](NC(=O)c5ccccc5)c5cccc(c5)OCCCC(=O)O[C@]35CO[C@@H]5C[C@@H]2O)C(C)=C1C4(C)C	1400 nM	700 nM	53 nM	–	–	–
CC(=O)O[C@H]1C(=O)[C@@]2(C)[C@@H]3[C@H](OC(=O)c4ccccc4)[C@]4(O)C[C@H](OC(=O)[C@H](O)[C@@H](NC(=O)c5ccccc5)c5ccccc5/C=C/CC(=O)O[C@]35CO[C@@H]5C[C@@H]2O)C(C)=C1C4(C)C	330 nM	0.5 nM	3.1 nM	–	–	–
C=CCCC(=O)O[C@@]12CO[C@@H]1C[C@H](O)[C@@]1(C)C(=O)[C@H](OC(C)=O)C3=C(C)[C@@H](OC(=O)[C@H](O)[C@@H](NC(=O)c4ccccc4)c4cccc(OCC=C)c4)C[C@@](O)([C@@H](OC(=O)c4ccccc4)[C@H]21)C3(C)C	1800 nM	2520 nM	2600 nM	–	–	–
C=CCOc1cccc([C@H](NC(=O)c2ccccc2)[C@@H](O)C(=O)O[C@H]2C[C@@]3(O)[C@@H](OC(=O)c4ccccc4)[C@@H]4[C@]5(OC(=O)C=C)CO[C@@H]5C[C@H](O)[C@@]4(C)C(=O)[C@H](OC(C)=O)C(=C2C)C3(C)C)c1	1000 nM	1900 nM	550 nM	–	–	–
